From ChEMBL document CHEMBL1806392, “Phytochemical studies on Stemona aphylla: isolation of a new stemofoline alkaloid and six new stemofurans” (2011)
Converted amounts (≈) assume the structure as drawn.

Assays:
[1] = molecular target: Acetylcholinesterase (Homo sapiens) (UniProt P22303)
[2] = tested on: Klebsiella pneumoniae; test: Antibacterial activity against Klebsiella pneumoniae by broth dilution method; assay type: functional
Outline: (§1)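 Broth dilution MIC determination against the bacterium, reported in µg/mL. Gentamicin served as the positive control.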

[3] = tested on: Staphylococcus aureus; test: Antibacterial activity against methicillin-resistant Staphylococcus aureus by broth dilution method; assay type: functional
Outline: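 Broth dilution giving an MIC in µg/mL, with gentamicin as the antibacterial positive control. The same series covered E. coli, K. pneumoniae, S. aureus, S. pyogenes and two fungi.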

[4] = tested on: Candida albicans; test: Antifungal activity against Candida albicans by broth dilution method; assay type: functional
Outline: (§2)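 Antifungal MIC determined by broth dilution, reported in µg/mL. Amphotericin B served as the positive control.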

[5] = tested on: Staphylococcus aureus; test: Antibacterial activity against Staphylococcus aureus by broth dilution method; assay type: functional
Outline: as §1

[6] = tested on: Streptococcus pyogenes; test: Antibacterial activity against Streptococcus pyogenes by broth dilution method; assay type: functional
Outline: as §1

[7] = tested on: Cryptococcus neoformans; test: Antifungal activity against Cryptococcus neoformans by broth dilution method; assay type: functional
Outline: as §2

[8] = tested on: Escherichia coli; test: Antibacterial activity against Escherichia coli by broth dilution method; assay type: functional
Outline: as §1

Acetylcholinesterase (Homo sapiens), sequence (P22303 whole entry): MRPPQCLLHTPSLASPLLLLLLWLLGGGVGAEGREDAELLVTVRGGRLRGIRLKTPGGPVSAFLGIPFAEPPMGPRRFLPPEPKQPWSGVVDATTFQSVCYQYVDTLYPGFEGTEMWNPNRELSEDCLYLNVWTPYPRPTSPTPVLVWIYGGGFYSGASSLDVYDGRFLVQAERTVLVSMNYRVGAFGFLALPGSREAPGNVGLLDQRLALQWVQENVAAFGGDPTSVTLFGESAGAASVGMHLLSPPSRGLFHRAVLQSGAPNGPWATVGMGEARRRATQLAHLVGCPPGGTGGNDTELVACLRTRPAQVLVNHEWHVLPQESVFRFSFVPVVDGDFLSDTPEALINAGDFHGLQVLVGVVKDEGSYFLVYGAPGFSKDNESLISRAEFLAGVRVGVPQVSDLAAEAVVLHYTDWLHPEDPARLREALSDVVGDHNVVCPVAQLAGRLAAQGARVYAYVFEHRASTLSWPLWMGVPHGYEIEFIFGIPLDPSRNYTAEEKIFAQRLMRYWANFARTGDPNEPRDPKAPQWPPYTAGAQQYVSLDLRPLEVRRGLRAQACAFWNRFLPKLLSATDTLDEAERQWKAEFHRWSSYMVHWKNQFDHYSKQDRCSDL

| Compound | MIC [1] | MIC [2] | MIC [3] | MIC [4] | MIC [5] | MIC [6] | MIC [7] | MIC [8] |
| --- | --- | --- | --- | --- | --- | --- | --- | --- |
| CC[C@H](O)C[C@@]12[C@@H]3C[C@H]4[C@H]5[C@H](C)/C(=C6\OC(=O)C(C)=C6OC)O[C@]5(O3)[C@@H]1CCN42 | 10 ng |  |  |  |  |  |  |  |
| COc1cc(O)c(C)c(-c2cc3c(O)cc(OC)cc3o2)c1 [STEMOFURAN M] |  | 62.5 µg/mL (≈ 208 µM) | 31.3 µg/mL (≈ 104 µM) | 31.3 µg/mL (≈ 104 µM) | 31.3 µg/mL (≈ 104 µM) | 62.5 µg/mL (≈ 208 µM) | 31.3 µg/mL (≈ 104 µM) | 125 µg/mL (≈ 416 µM) |
| COc1cc(-c2cc3c(O)cccc3o2)c(C)c(O)c1C [STEMOFURAN E] |  | 62.5 µg/mL (≈ 220 µM) | 15.6 µg/mL (≈ 54.9 µM) | 31.3 µg/mL (≈ 110 µM) | 62.5 µg/mL (≈ 220 µM) |  | 7.8 µg/mL (≈ 27.4 µM) | 62.5 µg/mL (≈ 220 µM) |
| CC[C@H](O)C[C@@]12[C@@H]3C[C@H]4[C@H]5[C@H](C)[C@@H]([C@H]6OC(=O)C(C)=C6OC)O[C@]5(O3)[C@@H]1CCN42 | 50 ng |  |  |  |  |  |  |  |
| CC[C@H](O)C[C@@]12[C@@H]3C[C@H]4[C@H]5[C@H](C)[C@@H]([C@@H]6OC(=O)C(C)=C6OC)O[C@]5(O3)[C@@H]1CCN42 | 100 ng |  |  |  |  |  |  |  |
| C[C@@H]1[C@H](O)[C@@H](C)/C=C/C=C/C=C/C=C/C=C/C=C/C=C/[C@H](O[C@@H]2O[C@H](C)[C@@H](O)[C@H](N)[C@@H]2O)C[C@@H]2O[C@](O)(C[C@@H](O)C[C@@H](O)[C@H](O)CC[C@@H](O)C[C@@H](O)CC(=O)O[C@H]1C)C[C@H](O)[C@H]2C(=O)O [AMPHOTERICIN B] |  |  |  | 15.6 µg/mL (≈ 16.9 µM) |  |  | 3.9 µg/mL (≈ 4.22 µM) |  |
| CCCC[C@@]12C3CCN1[C@H]1C[C@H]2O[C@@]32O/C(=C3\OC(=O)C(C)=C3OC)[C@@H](C)[C@H]12 | 10 ng |  |  |  |  |  |  |  |
| COc1cc(OC)c(C)c(-c2cc3c(O)cc(OC)cc3o2)c1 [STEMOFURAN P] |  | 125 µg/mL (≈ 398 µM) | 62.5 µg/mL (≈ 199 µM) | 15.6 µg/mL (≈ 49.6 µM) | 31.3 µg/mL (≈ 99.6 µM) |  | 7.8 µg/mL (≈ 24.8 µM) | 62.5 µg/mL (≈ 199 µM) |
| CC/C=C/[C@@]12[C@@H]3C[C@H]4[C@H]5[C@H](C)/C(=C6/OC(=O)C(C)=C6OC)O[C@]5(O3)[C@@H]1CCN42 | 5 ng |  |  |  |  |  |  |  |
| COc1cc(-c2cc3c(O)cccc3o2)c(C)c(OC)c1C [STEMOFURAN J] |  | 62.5 µg/mL (≈ 209 µM) | 15.6 µg/mL (≈ 52.3 µM) | 31.3 µg/mL (≈ 105 µM) | 62.5 µg/mL (≈ 209 µM) | 62.5 µg/mL (≈ 209 µM) | 7.8 µg/mL (≈ 26.1 µM) | 62.5 µg/mL (≈ 209 µM) |
| CC[C@H](O)C[C@@]12[C@@H]3C[C@H]4[C@H]5[C@H](C)/C(=C6/OC(=O)C(C)=C6OC)O[C@]5(O3)[C@@H]1CCN42 | 10 ng |  |  |  |  |  |  |  |
| GENTAMICIN |  | 11.3 µg/mL | 45 µg/mL |  | 22.5 µg/mL | 5.6 µg/mL |  | 11.3 µg/mL |
